Assay type in all cases: functional, Artery
Assay [1] relates to Rattus norvegicus. The assay is described as follows: Percent fall in systolic blood pressure, directly measured on carotid (iv on the jugular vein) of spontaneously hypertensive rats at 1 mg/kg after 10 minutes. The gist of the method:
(§1)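 Anesthetized (sodium pentobarbital, 70 mg/kg) male and female Okamoto SHR, 8 weeks old, 300–350 g. Given iv into the jugular vein in normal saline. Arterial pressure and cardiac rhythm are recorded directly from the carotid by polygraph at set times after dosing. Each is expressed as percent change from the pre-dose control value.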

In assay [2] the test system is Rattus norvegicus. The assay is described as follows: Percent fall in systolic blood pressure, directly measured on carotid (iv on the jugular vein) of spontaneously hypertensive rats at 1 mg/kg after 60 minutes. The gist of the method:
as §1

For assay [3], the system named is Rattus norvegicus. The assay is described as follows: Percent fall in systolic blood pressure, directly measured on carotid (iv on the jugular vein) of spontaneously hypertensive rats at 1 mg/kg after 75 minutes. In a few lines: as §1
The test system of assay [4] is Rattus norvegicus. The assay is described as follows: Percent fall in systolic blood pressure, directly measured on carotid (iv on the jugular vein) of spontaneously hypertensive rats at 1 mg/kg after 45 minutes. In a few lines: as §1
Assay [5] deals with Rattus norvegicus. Put plainly: Percent fall in systolic blood pressure, directly measured on carotid (iv on the jugular vein) of spontaneously hypertensive rats at 1 mg/kg after 90 minutes. In a few lines:
as §1

For assay [6], the system named is Rattus norvegicus. The assay is described as follows: Percent fall in systolic blood pressure, directly measured on carotid (iv on the jugular vein) of spontaneously hypertensive rats at 1 mg/kg after 15 minutes. The gist of the method:
as §1

Assay [7] deals with Rattus norvegicus. The assay is described as follows: Percent fall in systolic blood pressure, directly measured on carotid (iv on the jugular vein) of spontaneously hypertensive rats at 1 mg/kg after 30 minutes. The gist of the method: as §1
Assay [8] relates to Rattus norvegicus. Put plainly: Percent fall in systolic blood pressure, directly measured on carotid (iv on the jugular vein) of spontaneously hypertensive rats at 1 mg/kg after 5 minutes. The gist of the method:
as §1

In the case of `NNc1[nH]ncc2c3cc(O)ccc3nc1-2`, the “Decrease in blood pressure” value in the assay with Rattus norvegicus [1] is 44%; in the assay on Rattus norvegicus [2], 67%; with Rattus norvegicus [3], 56%; with Rattus norvegicus [4], 56%; in the assay with Rattus norvegicus [5] it was 56%; in the assay on Rattus norvegicus [6] it was 60%. Moreover, the “Decrease in blood pressure” value in the assay with Rattus norvegicus [7] is listed as 56%; in the assay on Rattus norvegicus [8], 33%.
